Test results: ChEMBL document CHEMBL4052823, “Extra Sugar on Vancomycin: New Analogues for Combating Multidrug-Resistant Staphylococcus aureus and Vancomycin-Resistant Enterococci” (J Med Chem, 2018)
≈ marks a conversion by molar mass, not a printed value.

Key:
Format in all cases: functional
Enterococcus faecium [1] = experiment: Antibacterial activity against glycopeptide-resistant Enterococcus faecium Efm-HS-08257 vanM after 24 hrs by broth microdilution method; conditions: Efm-HS-08257, 24 h
Procedure, shortened: (§1)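 Broth microdilution in cation-adjusted Mueller-Hinton II broth. DMSO stocks were diluted in broth and twofold serially from 128 to 0.0625 μg/mL or lower. Each well was inoculated with ~10^5 CFU of exponential-phase bacteria and incubated at 37 °C for 24 h. MIC was the lowest concentration giving complete growth inhibition, read per CLSI. Growth controls contained broth plus DMSO.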

Staphylococcus aureus [2] = experiment: Antibacterial activity against healthcare-associated methicillin-resistant/vancomycin-intermediate Staphylococcus aureus Mu50 after 24 hrs by broth microdilution method; conditions: Mu50, 24 h; procedure, shortened: as §1
Enterococcus faecium [3] = experiment: Antibacterial activity against glycopeptide-resistant Enterococcus faecium Efm-HS-0847 vanM after 24 hrs by broth microdilution method; conditions: Efm-HS-0847, 24 h; procedure, shortened: as §1
Enterococcus faecium [4] = experiment: Antibacterial activity against glycopeptide-resistant Enterococcus faecium Efm-HS-0649 vanA after 24 hrs by broth microdilution method; conditions: Efm-HS-0649, 24 h; procedure, shortened: as §1
Enterococcus faecium [5] = experiment: Antibacterial activity against glycopeptide-resistant Enterococcus faecium Efm-HS-vb01 vanB after 24 hrs by broth microdilution method; conditions: Efm-HS-vb01, 24 h; procedure, shortened: as §1
Staphylococcus aureus [6] = experiment: Antibacterial activity against vancomycin/methicillin-susceptible Staphylococcus aureus Newman […] after 24 hrs by broth microdilution method
Procedure, shortened: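 Broth microdilution in cation-adjusted Mueller-Hinton II broth. […] Each well received ~10^5 CFU of exponential-phase bacteria and was incubated at 37 °C for 24 h. MIC was taken as the lowest concentration giving complete growth inhibition, interpreted per CLSI.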

Enterococcus faecium [7] = experiment: Antibacterial activity against glycopeptide-resistant Enterococcus faecium Efm-HS-06188 vanA after 24 hrs by broth microdilution method; conditions: Efm-HS-06188, 24 h; procedure, shortened: as §1

| SMILES | MIC (Enterococcus faecium [1]) [µg/mL] | MIC90 (Staphylococcus aureus [2]) [µg/mL] | MIC (Enterococcus faecium [3]) [µg/mL] | MIC (Enterococcus faecium [4]) [µg/mL] | MIC (Enterococcus faecium [5]) [µg/mL] | MIC90 (Staphylococcus aureus [6]) [µg/mL] | MIC (Enterococcus faecium [7]) [µg/mL] |
| --- | --- | --- | --- | --- | --- | --- | --- |
| CCCCCCCCCCNCCN[C@@]1(C)C[C@H](O[C@H]2[C@H](Oc3c4cc5cc3Oc3ccc(cc3Cl)[C@@H](O)[C@@H](NC(=O)[C@@H](CC(C)C)NC)C(=O)N[C@@H](CC(N)=O)C(=O)N[C@H]5C(=O)N[C@H]3C(=O)N[C@H](C(=O)N[C@H](C(=O)O)c5cc(O)c(CNCCO)c(O)c5-c5cc3ccc5O)[C@H](O)c3ccc(c(Cl)c3)O4)O[C@H](CO)[C@@H](O)[C@@H]2O)O[C@@H](C)[C@H]1O | 1 (≈ 0.586 µM) | 4 (≈ 2.35 µM) | 8 (≈ 4.69 µM) | 16 (≈ 9.38 µM) | 4 (≈ 2.35 µM) | 1 (≈ 0.586 µM) | 16 (≈ 9.38 µM) |
| CCCCCCCCCCNCCN[C@@]1(C)C[C@H](O[C@H]2[C@H](Oc3c4cc5cc3Oc3ccc(cc3Cl)[C@@H](O)[C@@H](NC(=O)[C@@H](CC(C)C)NC)C(=O)N[C@@H](CC(N)=O)C(=O)N[C@H]5C(=O)N[C@H]3C(=O)N[C@H](C(=O)N[C@H](C(=O)O)c5cc(O)c(CN[C@@H]6C(O)O[C@H](CO)[C@@H](O)[C@@H]6O)c(O)c5-c5cc3ccc5O)[C@H](O)c3ccc(c(Cl)c3)O4)O[C@H](CO)[C@@H](O)[C@@H]2O)O[C@@H](C)[C@H]1O (some centres not stated) | 8 (≈ 4.39 µM) | 32 (≈ 17.5 µM) | 32 (≈ 17.5 µM) | 64 (≈ 35.1 µM) | 16 (≈ 8.77 µM) | 8 (≈ 4.39 µM) | 64 (≈ 35.1 µM) |
| CCCCCCc1ccc(CN[C@@]2(C)C[C@H](O[C@H]3[C@H](Oc4c5cc6cc4Oc4ccc(cc4Cl)[C@@H](O)[C@@H](NC(=O)[C@@H](CC(C)C)NC)C(=O)N[C@@H](CC(N)=O)C(=O)N[C@H]6C(=O)N[C@H]4C(=O)N[C@H](C(=O)N[C@H](C(=O)O)c6cc(O)c(CN[C@H]7C(O)O[C@H](CO)[C@H](O)[C@@H]7O)c(O)c6-c6cc4ccc6O)[C@H](O)c4ccc(c(Cl)c4)O5)O[C@H](CO)[C@@H](O)[C@@H]3O)O[C@@H](C)[C@H]2O)cc1 (some centres not stated) | 16 (≈ 8.82 µM) | 0.5 (≈ 0.276 µM) | 32 (≈ 17.6 µM) | 8 (≈ 4.41 µM) | 1 (≈ 0.551 µM) | 0.25 (≈ 0.138 µM) | 8 (≈ 4.41 µM) |
| CCCCCCCCCCNCCN[C@@]1(C)C[C@H](O[C@H]2[C@H](Oc3c4cc5cc3Oc3ccc(cc3Cl)[C@@H](O)[C@@H](NC(=O)[C@@H](CC(C)C)NC)C(=O)N[C@@H](CC(N)=O)C(=O)N[C@H]5C(=O)N[C@H]3C(=O)N[C@H](C(=O)N[C@H](C(=O)O)c5cc(O)c(CN[C@H]6C(O)O[C@H](CO)[C@@H](O)[C@@H]6O)c(O)c5-c5cc3ccc5O)[C@H](O)c3ccc(c(Cl)c3)O4)O[C@H](CO)[C@@H](O)[C@@H]2O)O[C@@H](C)[C@H]1O (some centres not stated) | 8 (≈ 4.39 µM) | 8 (≈ 4.39 µM) | 32 (≈ 17.5 µM) | 64 (≈ 35.1 µM) | 16 (≈ 8.77 µM) | 4 (≈ 2.19 µM) | 64 (≈ 35.1 µM) |
| CN[C@H](CC(C)C)C(=O)N[C@H]1C(=O)N[C@@H](CC(N)=O)C(=O)N[C@H]2C(=O)N[C@H]3C(=O)N[C@H](C(=O)N[C@H](C(=O)O)c4cc(O)c(CNCCO[C@H]5O[C@H](CO)[C@@H](O)[C@H](O)[C@@H]5O)c(O)c4-c4cc3ccc4O)[C@H](O)c3ccc(c(Cl)c3)Oc3cc2cc(c3O[C@@H]2O[C@H](CO)[C@@H](O)[C@H](O)[C@H]2O[C@H]2C[C@](C)(NCc3ccc(-c4ccc(Cl)cc4)cc3)[C@H](O)[C@H](C)O2)Oc2ccc(cc2Cl)[C@H]1O | 0.12 (≈ 0.0637 µM) | 4 (≈ 2.12 µM) | 2 (≈ 1.06 µM) | 0.5 (≈ 0.265 µM) | 2 (≈ 1.06 µM) | 2 (≈ 1.06 µM) | 1 (≈ 0.53 µM) |
| CN[C@H](CC(C)C)C(=O)N[C@H]1C(=O)N[C@@H](CC(N)=O)C(=O)N[C@H]2C(=O)N[C@H]3C(=O)N[C@H](C(=O)N[C@H](C(=O)NCCCN(C)C)c4cc(O)c(C)c(O)c4-c4cc3ccc4O)[C@H](O)c3ccc(c(Cl)c3)Oc3cc2cc(c3O[C@@H]2O[C@H](CO)[C@@H](O)[C@H](O)[C@H]2O[C@H]2C[C@](C)(NCc3ccc(-c4ccc(Cl)cc4)cc3)[C@H](O)[C@H](C)O2)Oc2ccc(cc2Cl)[C@H]1O | 0.12 (≈ 0.0686 µM) | 1 (≈ 0.572 µM) | 1 (≈ 0.572 µM) | 0.5 (≈ 0.286 µM) | 2 (≈ 1.14 µM) | 1 (≈ 0.572 µM) | 1 (≈ 0.572 µM) |
| CCCCCCCCCCNCCN[C@@]1(C)C[C@H](O[C@H]2[C@H](Oc3c4cc5cc3Oc3ccc(cc3Cl)[C@@H](O)[C@@H](NC(=O)[C@@H](CC(C)C)NC)C(=O)N[C@@H](CC(N)=O)C(=O)N[C@H]5C(=O)N[C@H]3C(=O)N[C@H](C(=O)N[C@H](C(=O)O)c5cc(O)c(CNCCCNC(=O)[C@H](O)[C@@H](O)[C@H](O)[C@H](O)CO)c(O)c5-c5cc3ccc5O)[C@H](O)c3ccc(c(Cl)c3)O4)O[C@H](CO)[C@@H](O)[C@@H]2O)O[C@@H](C)[C@H]1O | 0.12 (≈ 0.0633 µM) | 1 (≈ 0.527 µM) | 2 (≈ 1.05 µM) | 2 (≈ 1.05 µM) | 2 (≈ 1.05 µM) | 0.5 (≈ 0.264 µM) | 4 (≈ 2.11 µM) |
| CN[C@H](CC(C)C)C(=O)N[C@H]1C(=O)N[C@@H](CC(N)=O)C(=O)N[C@H]2C(=O)N[C@H]3C(=O)N[C@H](C(=O)N[C@H](C(=O)NCCCN(C)C)c4cc(O)c(CNCCCNC(=O)[C@H](O)[C@@H](O)[C@H](O)[C@H](O)CO)c(O)c4-c4cc3ccc4O)[C@H](O)c3ccc(c(Cl)c3)Oc3cc2cc(c3O[C@@H]2O[C@H](CO)[C@@H](O)[C@H](O)[C@H]2O[C@H]2C[C@](C)(NCc3ccc(-c4ccc(Cl)cc4)cc3)[C@H](O)[C@H](C)O2)Oc2ccc(cc2Cl)[C@H]1O | 1 (≈ 0.5 µM) | 2 (≈ 1 µM) | 2 (≈ 1 µM) | 1 (≈ 0.5 µM) | 8 (≈ 4 µM) | 1 (≈ 0.5 µM) | 2 (≈ 1 µM) |
| CN[C@H](CC(C)C)C(=O)N[C@H]1C(=O)N[C@@H](CC(N)=O)C(=O)N[C@H]2C(=O)N[C@H]3C(=O)N[C@H](C(=O)N[C@H](C(=O)NCCCN(C)C)c4cc(O)c(CNCCO[C@H]5O[C@H](CO)[C@@H](O)[C@H](O)[C@@H]5O)c(O)c4-c4cc3ccc4O)[C@H](O)c3ccc(c(Cl)c3)Oc3cc2cc(c3O[C@@H]2O[C@H](CO)[C@@H](O)[C@H](O)[C@H]2O[C@H]2C[C@](C)(NCc3ccc(-c4ccc(Cl)cc4)cc3)[C@H](O)[C@H](C)O2)Oc2ccc(cc2Cl)[C@H]1O | 0.5 (≈ 0.254 µM) | 4 (≈ 2.03 µM) | 2 (≈ 1.02 µM) | 0.5 (≈ 0.254 µM) | 4 (≈ 2.03 µM) | 2 (≈ 1.02 µM) | 1 (≈ 0.508 µM) |
| CN[C@H](CC(C)C)C(=O)N[C@H]1C(=O)N[C@@H](CC(N)=O)C(=O)N[C@H]2C(=O)N[C@H]3C(=O)N[C@H](C(=O)N[C@H](C(=O)O)c4cc(O)c(CNCCCNC(=O)[C@H](O)[C@@H](O)[C@H](O)[C@H](O)CO)c(O)c4-c4cc3ccc4O)[C@H](O)c3ccc(c(Cl)c3)Oc3cc2cc(c3O[C@@H]2O[C@H](CO)[C@@H](O)[C@H](O)[C@H]2O[C@H]2C[C@](C)(NCc3ccc(-c4ccc(Cl)cc4)cc3)[C@H](O)[C@H](C)O2)Oc2ccc(cc2Cl)[C@H]1O | 8 (≈ 4.18 µM) | 0.12 (≈ 0.0627 µM) | 16 (≈ 8.36 µM) | 4 (≈ 2.09 µM) | 1 (≈ 0.522 µM) | 0.06 (≈ 0.0313 µM) | 1 (≈ 0.522 µM) |
| CCCCCCCCCCNCCN[C@@]1(C)C[C@H](O[C@H]2[C@H](Oc3c4cc5cc3Oc3ccc(cc3Cl)[C@@H](O)[C@@H](NC(=O)[C@@H](CC(C)C)NC)C(=O)N[C@@H](CC(N)=O)C(=O)N[C@H]5C(=O)N[C@H]3C(=O)N[C@H](C(=O)N[C@H](C(=O)O)c5cc(O)c(CN[C@H]6C(O)O[C@H](CO)[C@H](O)[C@@H]6O)c(O)c5-c5cc3ccc5O)[C@H](O)c3ccc(c(Cl)c3)O4)O[C@H](CO)[C@@H](O)[C@@H]2O)O[C@@H](C)[C@H]1O (some centres not stated) | 8 (≈ 4.39 µM) | 0.5 (≈ 0.274 µM) | 8 (≈ 4.39 µM) | 16 (≈ 8.77 µM) | 1 (≈ 0.548 µM) | 0.12 (≈ 0.0658 µM) | 8 (≈ 4.39 µM) |
